The record followed here is the array DNA melting data of Ke et al. (doi:10.1101/2024.01.08.574731).

Data set [1] can be described thus: folding enthalpy; higher = less favourable; fluorescence melt of hairpins on a sequencing array, two-state fit. Conditions: sodium 0.088 M. The gist of the method:
(§1)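 Cy3 signals were normalised both to pre-quench Cy3 and to control constructs. They came from library hairpins carrying annealed Cy3 and quencher oligos on a sequenced MiSeq flow cell, imaged in 50 mM Na-HEPES pH 8.0, 25 mM NaCl, in 2.5 °C steps up to 60 °C. Bootstrapped two-state fits gave melting temperature and folding enthalpy, and four replicates were combined by inverse variance. Fitted temperatures were then raised by 9.35 °C to match UV melts.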

Data set [2] can be described thus: melting temperature; fluorescence melt of hairpins on a sequencing array, two-state fit, raised by 9.35 °C to match UV melts. The note with it: sodium 0.088 M. The gist of the method:
as §1

For the sequence GAACCCCGAAAGGGTTTC (((.(((....))).))), the folding enthalpy in data set [1] was -16.2 kcal/mol. Besides, in data set [2], the Tm came out at 47.8 °C.

For GAACCCGAAAGGGAATTC ((((((....)))..))), the folding enthalpy in data set [1] was -12.1 kcal/mol. In data set [2], the Tm worked out at 31.4 °C.

With GAACCCGAAAGGGCCTTC ((((((....)))..))), in data set [1], the folding enthalpy was -14.2 kcal/mol. For the same sequence, the Tm in data set [2] is 34.6 °C.

Take GAACCCGAAAGGGGGTTC ((((((....)))..))): the folding enthalpy in data set [1] is -25.3 kcal/mol. Also, in data set [2], the Tm was 56 °C.

As for GAACCCGAAAGGGGTTC ((((((....))).))), the folding enthalpy in data set [1] was -26 kcal/mol. In addition, the Tm in data set [2] was 61.1 °C.

Turning to GAACCCGAAAGGGTATTC ((((((....)))..))), the folding enthalpy in data set [1] is -9.47 kcal/mol. Moreover, the Tm in data set [2] amounted to 33.2 °C.

For the sequence GAACCCGGAAACGGGTCC (.(((((....))))).), the folding enthalpy in data set [1] was -11.2 kcal/mol. Moreover, the Tm in data set [2] was 45.4 °C.

Turning to GAACCGGGAAACCGATTC (((.(((....))).))), the folding enthalpy in data set [1] is -26.4 kcal/mol. Further, the Tm in data set [2] came to 39.2 °C.

As to GAACCGGGAAACCGGCTC ((.((((....)))).)), in data set [1], the folding enthalpy is -15.7 kcal/mol. Moreover, in data set [2], the Tm worked out at 46 °C.

On to GAACCGGGAAACCGGTCC (.(((((....))))).), for which, in data set [1], the folding enthalpy is -11.6 kcal/mol. For the same sequence, the Tm in data set [2] is 41.2 °C.

For GAACCTGGAAACGGGTTC (((((.(....).))))), the folding enthalpy in data set [1] was -39.3 kcal/mol. For the same sequence, the Tm in data set [2] was determined as 50.7 °C.

In the case of GAACGAGAAATCGTTC ((((((....)))))), the folding enthalpy in data set [1] was -31.3 kcal/mol. The Tm in data set [2] was 54.5 °C.

Take GAACGAGCGAAAGCTTTC (((..(((....)))))): the folding enthalpy in data set [1] is -8.11 kcal/mol. For the same sequence, in data set [2], the Tm was found to be 23.9 °C.

As for GAACGAGGAAACCCGTTC (((((.(....).))))), the folding enthalpy in data set [1] is -33.5 kcal/mol. Further, the Tm in data set [2] was 45.9 °C.

For GAACGAGGAAACTTGTTC ((((.((....)).)))), the folding enthalpy in data set [1] was -28.7 kcal/mol. For the same sequence, the Tm in data set [2] turned out to be 43.2 °C.

With GAACGCACGAAAGTGTTC (((..(((....)))))), in data set [1], the folding enthalpy is -12.8 kcal/mol. For the same sequence, the Tm in data set [2] came out at 34.1 °C.

GAACGCGAAAGCGAGTTC ((((((....)))..))): the folding enthalpy in data set [1] is -14.8 kcal/mol. Further, the Tm in data set [2] is 43.1 °C.

For GAACGCGAAAGCGATTC ((((((....))).))), the folding enthalpy in data set [1] is -14.1 kcal/mol. In addition, in data set [2], the Tm was 45.7 °C.

As for GAACGCGAAAGCGATTTC ((((((....)))..))), the folding enthalpy in data set [1] is -9.14 kcal/mol. The Tm in data set [2] amounted to 32.3 °C.

For GAACGCGAAAGCGTGTTC ((((((....)))..))), in data set [1], the folding enthalpy is -10.5 kcal/mol. In addition, the Tm in data set [2] is 46.6 °C.

For the sequence GAACGCGCGAAAGCGTTC (((..(((....)))))), the folding enthalpy in data set [1] was -24.7 kcal/mol. Moreover, the Tm in data set [2] is 57.8 °C.

For GAACGCGGAAACACGTCC (.(((.(....).))).), the folding enthalpy in data set [1] is -20.1 kcal/mol. The Tm in data set [2] came to 28.2 °C.

Turning to GAACGCGGAAACGCACTC ((..(((....)))..)), in data set [1], the folding enthalpy was -8.19 kcal/mol. In data set [2], the Tm amounted to 30.1 °C.

GAACGCGGAAACGCATTC (((.(((....))).))): the folding enthalpy in data set [1] is -19.9 kcal/mol. Further, the Tm in data set [2] is 40.1 °C.

Regarding GAACGCGGAAACGCGTCC (.(((((....))))).), the folding enthalpy in data set [1] was -9.64 kcal/mol. Moreover, in data set [2], the Tm came out at 47.8 °C.

As to GAACGGAAACGTTC (((((....))))), in data set [1], the folding enthalpy is -31.7 kcal/mol. Also, in data set [2], the Tm was 55.2 °C.

As to GAACGGACGAAAGTCTTC (((..(((....)))))), the folding enthalpy in data set [1] is -7.13 kcal/mol. Moreover, the Tm in data set [2] stood at 20.7 °C.

Turning to GAACGGGGAAACCCGCTC ((.((((....)))).)), in data set [1], the folding enthalpy is -16.3 kcal/mol. In data set [2], the Tm is 45.3 °C.

Take GAACGTGGAAACATGTTC ((((.((....)).)))): in data set [1], the folding enthalpy is -36.2 kcal/mol. The Tm in data set [2] was 47.2 °C.

Regarding GAACGTGGAAACGCGTTC (((((.(....).))))), in data set [1], the folding enthalpy is -36.4 kcal/mol. Also, the Tm in data set [2] turned out to be 53.8 °C.

As for GAACTAGAAATAGTTC ((((((....)))))), the folding enthalpy in data set [1] was -29.3 kcal/mol. Moreover, the Tm in data set [2] was found to be 42 °C.

GAACTAGGAAACTAGTCC (.(((((....))))).): the folding enthalpy in data set [1] is -20.4 kcal/mol. Moreover, the Tm in data set [2] was found to be 29.7 °C.

As to GAACTCCCGAAAGGGTTC (((..(((....)))))), the folding enthalpy in data set [1] was -12.6 kcal/mol. Further, the Tm in data set [2] worked out at 31.7 °C.

In the case of GAACTGGCGAAAGCCTTC (((..(((....)))))), in data set [1], the folding enthalpy was -6.15 kcal/mol. In addition, the Tm in data set [2] is 19.7 °C.

Turning to GAACTGGGAAACCAGTCC (.(((((....))))).), in data set [1], the folding enthalpy was -14.1 kcal/mol. For the same sequence, the Tm in data set [2] was 37.3 °C.

Turning to GAACTTGGAAACAAGCTC ((.((((....)))).)), in data set [1], the folding enthalpy was -27.1 kcal/mol. Also, the Tm in data set [2] stood at 33.8 °C.

For GAACTTGGAAACAAGTCC (.(((((....))))).), the folding enthalpy in data set [1] is -16.4 kcal/mol. The Tm in data set [2] was 36 °C.
